Data published in ChEMBL document CHEMBL1157072 (Bioorg Med Chem, 2010).
≈ marks a conversion by molar mass, not a printed value. Calls of active or inactive are those of the source. No cut-off for these calls is given here. Numbered stars: 1 amine (or outer) side, 2 acyl side, 3 side chain; on linkers, the order of the positions; unused ones are H or OH. Bridge positions count the residues as written; N and C are the ends. Square brackets hold non-standard residues; d marks the D form. Peptide text beside a SMILES is read from it. I, II: the chains in the order shown. Actinocin(1to9) = Cc1c2oc3c(C)ccc(C(=O)[*:2])c3nc-2c(C(=O)[*:1])c(N)c1=O; NMeV = CN[C@H](C(=O)O)C(C)C; Sar = CNCC(=O)O

Tests used:
Staphylococcus aureus [1] = assay: Antibacterial activity against Staphylococcus aureus NCTC 8325 after 16 to 20 hrs by broth microdilution method; type: functional
Procedure, shortened: (§1)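 Broth microdilution in cation-adjusted Mueller Hinton broth. Compounds were serially diluted twofold in DMSO at 50-fold final strength (2% DMSO final). The inoculum was 1 × 10^4 cells per well. Plates were incubated at 37 °C for 16–20 h, and growth was read as absorbance at 600 nm.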

Staphylococcus aureus [2] = assay: microbe, parasite or virus in culture; settings: isolate d20A1
[3] = Dissociation constant, pKa of the compound; type: physicochemical
Staphylococcus aureus [4] = assay: Antibacterial activity against Staphylococcus aureus NCTC 8325 after 16 to 20 hrs by broth microdilution method in presence of efflux pump inhibitor reserpine; type: functional
Procedure, shortened: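 Broth microdilution in cation-adjusted MHB with reserpine at 20 µg/ml final in the medium as efflux inhibitor. Twofold DMSO dilutions were made (2% DMSO final) with 1 × 10^4 cells per well. Incubation was 37 °C for 16–20 h, with growth read at 600 nm.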

Staphylococcus aureus [5] = assay: Antibacterial activity against Staphylococcus aureus NCTC 8325 harboring genetic deletion of mepR gene after 16 to 20 hrs by broth microdilution method; type: functional; procedure, shortened: as §1
Staphylococcus aureus [6] = assay: Antibacterial activity against Staphylococcus aureus NCTC 8325 harboring genetic deletion of mepRA gene after 16 to 20 hrs by broth microdilution method; type: functional; procedure, shortened: as §1
Staphylococcus aureus [7] = assay: Antibacterial activity against Staphylococcus aureus NCTC 8325 carrying expression vector pG154 after 16 to 20 hrs by broth microdilution method; type: functional; procedure, shortened: as §1
Staphylococcus aureus [8] = assay: Antibacterial activity against Staphylococcus aureus NCTC 8325 carrying expression vector pG154 after 16 to 20 hrs by broth microdilution method in presence of anhydrous tetracycline; type: functional
Procedure, shortened: (§2)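 Broth microdilution in cation-adjusted MHB containing anhydrous tetracycline at 100 ng/ml final to induce the pG154 expression vector. Twofold DMSO compound dilutions were used (2% DMSO final) with 1 × 10^4 cells per well. Incubation was 37 °C for 16–20 h, and absorbance was read at 600 nm.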

Staphylococcus aureus [9] = assay: Antibacterial activity against Staphylococcus aureus NCTC 8325 carrying expression vector pG154 with mepA gene after 16 to 20 hrs by broth microdilution method; type: functional; procedure, shortened: as §1
Staphylococcus aureus [10] = assay: Antibacterial activity against Staphylococcus aureus NCTC 8325 carrying expression vector pG154 with mepA gene after 16 to 20 hrs by broth microdilution method in presence of anhydrous tetracycline; type: functional; procedure, shortened: as §2
Staphylococcus aureus [11] = assay: Antibacterial activity against Staphylococcus aureus NCTC 8325 harboring genetic deletion of mepRA gene and carrying expression vector pG154 after 16 to 20 hrs by broth microdilution method; type: functional; procedure, shortened: as §1
Staphylococcus aureus [12] = assay: Antibacterial activity against Staphylococcus aureus NCTC 8325 harboring genetic deletion of mepRA gene and carrying expression vector pG154 after 16 to 20 hrs by broth microdilution method in presence of anhydrous tetracycline; type: functional; procedure, shortened: as §2
Staphylococcus aureus [13] = assay: Antibacterial activity against Staphylococcus aureus NCTC 8325 harboring genetic deletion of mepRA gene and carrying expression vector pG154 with mepA gene after 16 to 20 hrs by broth microdilution method; type: functional; procedure, shortened: as §1
Staphylococcus aureus [14] = assay: Antibacterial activity against Staphylococcus aureus NCTC 8325 harboring genetic deletion of mepRA gene and carrying expression vector pG154 with mepA gene after 16 to 20 hrs by broth microdilution method in presence of anhydrous tetracycline; type: functional; procedure, shortened: as §2
Staphylococcus aureus [15] = assay: Selectivity ratio of MIC for Staphylococcus aureus NCTC 8325 to MIC for Staphylococcus aureus NCTC 8325 in presence of efflux pump inhibitor reserpine; type: functional
Procedure, shortened: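 MICs by modified broth microdilution in cation-adjusted Mueller Hinton broth. Twofold dilutions were made in DMSO at 50× (2% DMSO final), with 1 × 10^4 cells per well. Growth was read as A600 after 16–20 h at 37 °C. Reserpine was added to the medium at 20 µg/ml final to inhibit efflux.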

Staphylococcus aureus [16] = assay: Induction of mepA gene expression in Staphylococcus aureus NCTC 8325 at 0.125 ug/ml by RT-PCR analysis; type: functional, organism-based
Procedure, shortened: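 S. aureus overnight culture diluted 1/200 in TSB and grown at 37 °C with shaking (250 rpm) to OD600 0.3. Triplicate 5 ml aliquots were exposed to compound or DMSO (2% final) for 3 h at 37 °C. RNA was purified and DNase-treated; 1 µg was reverse-transcribed with random hexamers, with a no-RT control. mepA signal was normalized to rho, untreated set to 1; three experiments, SD.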

Staphylococcus aureus [17] = assay: Induction of mepR gene expression in Staphylococcus aureus NCTC 8325 at 0.125 ug/ml by RT-PCR analysis; type: functional, organism-based
[18] = Selectivity ratio of MIC for MBX-1090-resistant Staphylococcus aureus isolate d20A1 to MIC for Staphylococcus aureus NCTC 8325; type: functional
Procedure, shortened: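 Ratio of resistant-mutant MIC to NCTC 8325 MIC. Both MICs came from broth microdilution in cation-adjusted MHB with 2% DMSO final and 1 × 10^4 cells per well, incubated at 37 °C for 16–20 h and read at 600 nm.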

Compound	MIC (Staphylococcus aureus [1]) [µg/mL]	MIC (Staphylococcus aureus [2]) [µg/mL]	further results
CC1(C)S[C@@H]2[C@H](NC(=O)C(C(=O)O)c3ccccc3)C(=O)N2[C@H]1C(=O)O (stereo partly specified) [CARBENICILLIN]	0.0625 (≈ 0.165 µM)	0.0625 (≈ 0.165 µM)	–
c1cc2cc(-c3ccc(-c4cc5ccc(C6=NCCCN6)cc5[nH]4)cc3)[nH]c2cc1C1=NCCCN1	0.5 (≈ 1.06 µM)	0.5 (≈ 1.06 µM)	pKa [3]: 12.8; MIC (Staphylococcus aureus [4]): 0.125 µg/mL; MIC (Staphylococcus aureus [5]): 0.25 µg/mL (≈ 0.529 µM); MIC (Staphylococcus aureus [6]): 0.5 µg/mL (≈ 1.06 µM); MIC (Staphylococcus aureus [7]): 0.5 µg/mL (≈ 1.06 µM); MIC (Staphylococcus aureus [8]): 0.5 µg/mL; MIC (Staphylococcus aureus [9]): 0.5 µg/mL (≈ 1.06 µM); MIC (Staphylococcus aureus [10]): 0.125 µg/mL; MIC (Staphylococcus aureus [11]): 0.5 µg/mL (≈ 1.06 µM); MIC (Staphylococcus aureus [12]): 0.5 µg/mL; MIC (Staphylococcus aureus [13]): 0.5 µg/mL (≈ 1.06 µM); MIC (Staphylococcus aureus [14]): 0.125 µg/mL; Selectivity ratio (Staphylococcus aureus [15]): 4; Activity (Staphylococcus aureus [16]): Active; Activity (Staphylococcus aureus [17]): Active
O=C(O)c1cn(C2CC2)c2cc(N3CCNCC3)c(F)cc2c1=O [CIPROFLOXACIN]	0.195 (≈ 0.589 µM)	0.391 (≈ 1.18 µM)	Selectivity ratio [18]: 2
N=C(N)c1ccc(-c2cc3ccc(C(=N)N)cc3[nH]2)cc1 [DAPI]	–	–	pKa [3]: 11.6
GENTAMICIN	0.25	–	–
CC(=O)O[C@H]1C[C@@]2(C)[C@@H](C[C@@H](O)[C@H]3[C@@]4(C)CC[C@@H](O)[C@@H](C)[C@@H]4CC[C@@]32C)/C1=C(\CCC=C(C)C)C(=O)O [FUSIDIC ACID]	0.0625 (≈ 0.121 µM)	0.0625 (≈ 0.121 µM)	–
CO[C@@H]1[C@@H](OC(N)=O)[C@@H](O)[C@H](Oc2ccc3c(O)c(NC(=O)c4ccc(O)c(CC=C(C)C)c4)c(=O)oc3c2C)OC1(C)C [NOVOBIOCIN]	0.125 (≈ 0.204 µM)	0.125 (≈ 0.204 µM)	–
Cc1c2oc3c(C)ccc(C(=O)N[C@@H]4C(=O)N[C@H](C(C)C)C(=O)N5CCC[C@H]5C(=O)N(C)CC(=O)N(C)[C@@H](C(C)C)C(=O)O[C@@H]4C)c3nc-2c(C(=O)N[C@@H]2C(=O)N[C@H](C(C)C)C(=O)N3CCC[C@H]3C(=O)N(C)CC(=O)N(C)[C@@H](C(C)C)C(=O)O[C@@H]2C)c(N)c1=O [DACTINOMYCIN] (I: T[dV]P[Sar][NMeV] / II: T[dV]P[Sar][NMeV]; ester I:1-I:C, II:1-II:C; linker I:N-II:N via Actinocin(1to9))	0.625 (≈ 0.498 µM)	0.625 (≈ 0.498 µM)	–
C/C(=C\C(=O)OCCCCCCCCC(=O)O)C[C@@H]1OC[C@H](C[C@@H]2O[C@H]2[C@@H](C)[C@H](C)O)[C@@H](O)[C@H]1O [MUPIROCIN]	0.0312 (≈ 0.0624 µM)	0.0312 (≈ 0.0624 µM)	–
CC1(C)S[C@@H]2[C@H](NC(=O)[C@H](N)c3ccccc3)C(=O)N2[C@H]1C(=O)O [AMPICILLIN]	0.0625 (≈ 0.179 µM)	0.0625 (≈ 0.179 µM)	–
CCN1CCN(c2cc3c(cc2F)c(=O)c(C(=O)O)cn3C2CC2)CC1 [ENROFLOXACIN]	0.125 (≈ 0.348 µM)	0.125 (≈ 0.348 µM)	–
